Reference: publication PMC7201918 (The Journal of Experimental Medicine, 2020)

Assays:
[1] = tested on: GM-CSF (Csf2fl/fl:R26CreERT2 mice); assay: EAE with tamoxifen-induced GM-CSF deletion; type: in vivo, mouse; conditions: tamoxifen by oral gavage after EAE onset in Csf2fl/fl:R26CreERT2 mice; n = 12 mice
CIS−/− BM neutrophils = assay: Immunoblot of JAK-STAT/MAPK/Akt phosphorylation in WT or CIS−/− BM neutrophils; type: cell-based, mouse
Procedure, shortened: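 Ly6G-selected bone marrow neutrophils (≥95% pure) were primed with GM-CSF (100 ng/ml) for 3 h, washed, and held in cytokine-free medium for various times. Cells were lysed in RIPA buffer containing protease and phosphatase inhibitors, and loading was normalized by BCA assay. Lysates were separated on 4–12% Bis-Tris gels, transferred to PVDF, and detected by chemiluminescence. One of three independent experiments.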

[2] = tested on: BM monocytes from WT and CIS−/− mice; assay: Chemokine; type: cell-based, mouse; conditions: 8 h after GM-CSF stimulation, n = 3 mice
Procedure, shortened: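 Bone marrow monocytes from WT and CIS−/− mice were isolated by anti-CD115-biotin/anti-biotin microbead positive selection (>95% purity). They were stimulated with recombinant GM-CSF at 100 ng/ml for 8 h in RPMI 1640 with antibiotics and 10% heat-inactivated FCS. Ccl17 and Ccl22 mRNA was measured by real-time PCR, normalized to Gapdh. n = 3 mice, one experiment.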

[3] = tested on: WT and CIS−/− BM neutrophils; assay: RNASeq of BM neutrophils after GM-CSF stimulation; type: cell-based, mouse; conditions: GM-CSF 100 ng/ml
Procedure, shortened: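 Neutrophils were FACS-sorted from WT and CIS−/− bone marrow (PI– CD3– CD19– CD115– CD11b+ Ly6G+; 99–100% purity). They were left unstimulated or stimulated with recombinant GM-CSF at 100 ng/ml for 4 h and 24 h. RNA libraries underwent single-end 75 bp sequencing on a NextSeq 500 (~20 million reads per sample), and reads were quality-checked with fastqc.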

[4] = tested on: WT or CIS−/− BM neutrophils; type: cell-based, mouse; conditions: for cleaved caspase-3 induction upon cytokine withdrawal: G-CSF: WT and CIS−/− neutrophils, GM-CSF: CIS−/− relative to WT; for Mcl-1 expression: WT and CIS−/− neutrophils, G-CSF or GM-CSF preconditioning
Procedure, shortened: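 Purified bone marrow neutrophils were exposed to recombinant G-CSF or GM-CSF (100 ng/ml) for 3 h, then replenished with cytokine-free medium for the indicated times. RIPA lysates with protease and phosphatase inhibitors were BCA-normalized. They were resolved on 4–12% Bis-Tris gels, blotted to PVDF, and developed by HRP chemiluminescence.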

[5] = tested on: human blood neutrophils and monocytes; assay: Immunoblotting of pSTAT5 and CIS in human blood neutrophils and monocytes; type: cell-based; conditions: GM-CSF stimulation
Procedure, shortened: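 Blood neutrophils and monocytes from healthy human donors were treated with GM-CSF. pSTAT5, CIS and β-actin were immunoblotted from RIPA lysates (protease and phosphatase inhibitors, BCA-normalized) run on 4–12% Bis-Tris gels and detected by chemiluminescence. One experiment representative of three.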

CCRL2 on BM neutrophils = assay: Flow-cytometric analysis of CCRL2 surface expression on BM neutrophils; type: cell-based, mouse; conditions: CIS−/− vs WT neutrophils; n = 3 mice
[6] = tested on: CD131 (GM-CSFRβ) on BM neutrophils; assay: Flow-cytometric analysis of CD131; type: cell-based, mouse; conditions: CIS−/− compared with WT neutrophils from 50:50 chimeric mice; n = 4 mice
Procedure, shortened: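 Surface CD131 was measured by flow cytometry on bone marrow neutrophils from WT:CIS−/− (50:50) chimeric mice. Cells were analysed naive (t0) and after stimulation with recombinant G-CSF or GM-CSF (100 ng/ml). n = 4 mice pooled from two independent experiments.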

[7] = tested on: BM neutrophils from WT and CIS−/− mice; assay: CXCL2 and CCL3 secretion by BM neutrophils; type: cell-based, mouse; conditions: CIS−/− vs WT neutrophils, GM-CSF for 24 h; n = 3 mice
WT mouse BM neutrophils = assay: SOCS mRNA expression by real-time PCR in BM neutrophils; type: cell-based; conditions: purified mouse BM neutrophils, 100 ng/ml GM-CSF, later time points
[8] = tested on: BM monocytes from WT and CIS−/− mice; assay: Differentiation of BM monocytes into CD11c+ GM-Macs; type: cell-based, mouse; conditions: CIS-deficient relative to WT monocytes; n = 4 mice
Procedure, shortened: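 Monocytes were purified from bone marrow by anti-CD115 magnetic positive selection (>95% purity). They were cultured with recombinant GM-CSF at 100 ng/ml in RPMI 1640 with antibiotics and 10% heat-inactivated FCS for the indicated times. The frequency of CD11c+ GM-Macs was determined by flow cytometry. n = 4 mice pooled from two independent experiments.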

eosinophils = conditions: ref Burnham et al., 2013; Matsumoto et al., 1997; Yoshimura et al., 1995; cited from earlier work
[9] = tested on: WT and CIS−/− BM eosinophils; assay: Generation of eosinophils from BM cells in IL-5; type: cell-based, mouse; conditions: IL-5 for 3 d, n = 3 mice
IL-18 = conditions: cited from earlier work
synovial cell cultures = conditions: exogenous IL-18, synovial cell cultures; ref Gracie et al., 1999; cited from earlier work

For CC/C(=C(\c1ccccc1)c1ccc(OCCN(C)C)cc1)c1ccccc1 [tamoxifen], the “progression of EAE” value [1] was “inhibited the progression of EAE”.

For GM-CSF: recombinant GM-CSF (100 ng/ml), the “STAT5 activation, later time points” value (CIS−/− BM neutrophils; CIS−/− vs WT neutrophils, 100 ng/ml GM-CSF, 2 h after stimulation) was “prolonged expression of STAT5 activation at later time points”, the “JAK2-STAT5 activation after cytokine withdrawal” value (CIS−/− BM neutrophils; GM-CSF-primed (3 h) then washed CIS−/− neutrophils) was “Extended JAK2-STAT5 activation” and the “STAT3 and Akt dephosphorylation after cytokine withdrawal” value (CIS−/− BM neutrophils; GM-CSF-primed (3 h) then washed, WT vs CIS−/− neutrophils) was “kinetics of STAT3 and Akt dephosphorylation were similar”. For the same molecule, the “p38 MAPK and SAPK/JNK activation after cytokine withdrawal” value (CIS−/− BM neutrophils; GM-CSF-primed then washed CIS−/− neutrophils) was “prolonged activation of p38 MAPK and SAPK/JNK”, the “chemokine production by monocytes” value [2] was “produced higher levels of chemokines” and the “gene expression change, 24 h” value ([3]; CIS−/− neutrophils, 24 h) was “extensive transcriptional changes”. For the same molecule, the “gene expression change, 4 h” value ([3]; CIS−/− vs WT neutrophils, 4 h) was “little difference in gene expression”, the A1/Bfl-1 induction ([4]; BM neutrophils) was “selectively induced the pro-survival protein A1/Bfl-1” and the “A1/Bfl-1 level upon cytokine withdrawal” value ([4]; CIS−/− neutrophils upon GM-CSF withdrawal) was “sustained for a longer period”. For the same molecule, the “cleaved caspase-3 induction upon cytokine withdrawal” value [4] was “delayed induction of cleaved caspase-3”, the Mcl-1 expression [4] was “no difference in the expression of prosurvival Mcl-1 protein” and the “CIS induction and STAT5 phosphorylation” value [5] was “CIS induction and STAT5 phosphorylation”. The “cell surface CCRL2 expression” value (CCRL2 on BM neutrophils) was “enhanced cell surface CCRL2 expression”, the “cell surface GM-CSFRβ expression after stimulation” value [6] was “higher cell surface GM-CSFRβ expression” and the “CXCL2 and CCL3 secretion” value [7] was “secreted higher levels of CXCL2 and CCL3 chemokines”. For the same molecule, the “persistence of SOCS mRNA induction” value (WT mouse BM neutrophils) was “only Cish mRNA levels were sustained at later time points” and the “differentiation into GM-Macs” value [8] was “accelerated differentiation into GM-Macs”.

In the case of “IL-5: cytokine signaling through the common β chain”, the “Cish expression in eosinophils” value (eosinophils) is listed as “can induce Cish expression” and the eosinophil numbers [9] is listed as “greater numbers”.

In the case of “IL-18: IL-1 family member; exogenous IL-18”, the “effect on CIA, exogenous IL-18” value (IL-18; ref Gracie et al., 1999) is given as “prime CIA” and the “secretion of GM-CSF (along with nitric oxide, TNF, and IFN-γ)” value (synovial cell cultures) is given as “promote the secretion of GM-CSF”.

B1: G-CSF: recombinant G-CSF (100 ng/ml) (protein, UniProt P09919 31-207, looked up)
Granulocyte …: TPLGPASSLPQSFLLKCLEQVRKIQGDGAALQEKLVSECATYKLCHPEELVLLGHSLGIPWAPLSSCPSQALQLAGCLSQLHSGLFLYQGLLQALEGISPELGPTLDTLQLDVADFATTIWQQMEELGMAPALQPTQGAMPAFASAFQRRAGGVLVASHLQSFLEVSYRVLRHLAQP
With B1 the “cleaved caspase-3 induction upon cytokine withdrawal” value [4] was “rapid induction of cleaved caspase-3”, the Mcl-1 expression [4] was “no difference in the expression of prosurvival Mcl-1 protein” and the “cell surface GM-CSFRβ expression after stimulation” value [6] was “no such difference”.

B2: IL-18–binding protein: endogenous inhibitor of IL-18 (protein, UniProt O95998 31-194, looked up)
Interleukin-18-binding protein: TPVSQTTTAATASVRSTKDPCPSQPPVFPAAKQCPALEVTWPEVEVPLNGTLSLSCVACSRFPNFSILYWLGNGSFIEHLPGRLWEGSTSRERGSTGTQLCKALVLEQLTPALHSTNFSCVLVDPEQVVQRHVVLAQLWAGLRATLPPTQEALPSSHSSPQQQG
For B2, the “effect on CIA, IL-18 inhibition” value (IL-18; ref Plater-Zyberk et al., 2001) is given as “alleviation of CIA”.
